Data from publication PMC10455042 (Biochemical engineering journal, 2023).
Where a SMILES comes first, the peptide text is derived from it. [ ]: non-standard residue; d: D form.

Tests used:
[1] = flow cytometry; cited from earlier work
[2] = system: N2a cells; test: alamarBlue cell viability assay; type: cell-based; conditions: 24 h
Procedure, shortened: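 N2a cells in MEM with 10% cosmic calf serum, plated at 1×10^4 cells/well two days before the assay, then PBS-washed. Exposed to increasing peptide concentrations (up to 200 µM) for 24 h at 37 °C, ECB-washed, then given alamarBlue in serum-free medium for 4 h at 37 °C. Fluorescence read at ex 532/[…], normalised to no-peptide control (F/C), triplicate average.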

[3] = Peptide degradation assay in N2a lysates; type: in vitro ADME; conditions: 2 mg/mL N2a lysates, 37°C; HPLC, intact peptide
[4] = system: Tau; test: Western blotting analysis of Tau levels in N2a cells treated with PROTACs; type: cell-based; conditions: N2a cells pre-treated with 10 μM PYR-41 for one hour, then co-incubated with 200 μM peptide for 12 h; western blot
[5] = RWRWR peptide alone; cited from earlier work

In the case of `CC[C@H](C)[C@H](NC(=O)[C@H](Cc1ccc(O)cc1)NC(=O)[C@@H]1CCCN1C(=O)[C@H](C)NC(=O)[C@H](CC(C)C)NC(=O)[C@H](C)NC(=O)[C@H](CO)NC(=O)CNC(=O)[C@H](CO)NC(=O)CNC(=O)CNC(=O)[C@H](CCC(N)=O)NC(=O)[C@H](CCC(=O)O)NC(=O)[C@H](CC(=O)O)NC(=O)[C@H](C)NC(=O)[C@@H](NC(=O)[C@H](C)NC(=O)[C@H](CC(=O)O)NC(=O)[C@H](CCC(N)=O)NC(=O)[C@H](Cc1ccc(O)cc1)NC(=O)[C@H](CCC(N)=O)NC(=O)[C@H](CCC(N)=O)NC(=O)[C@H](Cc1ccc(O)cc1)NC(C)=O)[C@@H](C)O)C(=O)N1CCC[C@H]1C(=O)N[C@H](CCCNC(=N)N)C(=O)N[C@H](CCCNC(=N)N)C(=O)N[C@H](CCCNC(=N)N)C(=O)N[C@H](CCCNC(=N)N)C(=O)N[C@H](CCCNC(=N)N)C(=O)N[C@H](CCCNC(=N)N)C(=O)N[C@H](CCCNC(=N)N)C(=O)N[C@H](CCCNC(=N)N)C(N)=O` [Peptide 1] (Ac-YQQYQDATADEQGGSGSALAPYIP[dR][dR][dR][dR][dR][dR][dR][dR]-NH2), the “Uptake (previously published)” value [1] is given as “time-dependent uptake” and the “Effect on cell viability” value [2] is given as “minimal effects on cell viability”.
With `CC[C@H](C)[C@H](NC(=O)[C@H](Cc1c[nH]c2ccccc12)NC(=O)[C@H](CCCNC(=N)N)NC(=O)CNC(=O)[C@H]1CCCN1C(=O)[C@@H](NC(=O)[C@H](CCCNC(=N)N)NC(=O)[C@@H](NC(=O)[C@H](Cc1c[nH]c2ccccc12)NC(=O)[C@H](CCCNC(=N)N)NC(C)=O)C(C)C)C(C)C)C(=O)N[C@@H](CCCNC(=N)N)C(=O)N[C@@H](CCC(N)=O)C(=O)N[C@@H](Cc1ccc(O)cc1)C(=O)N[C@@H](CCC(N)=O)C(=O)N[C@@H](CCC(N)=O)C(=O)N[C@@H](Cc1ccc(O)cc1)C(=O)N[C@@H](CCC(N)=O)C(=O)N[C@@H](CC(=O)O)C(=O)N[C@@H](C)C(=O)N[C@H](C(=O)N[C@@H](C)C(=O)N[C@@H](CC(=O)O)C(=O)N[C@@H](CCC(=O)O)C(=O)N[C@@H](CCC(N)=O)C(=O)NCC(N)=O)[C@@H](C)O` [Peptide 2] (Ac-RWVRV[dP]GRWIRQYQQYQDATADEQG-NH2) the “Resistance to degradation in N2a lysates” value [3] was “more resistant to degradation than its unstructured counterpart Peptide 1”, the “Effect on cell viability” value [2] was “minimal effects on cell viability” and the “Decrease in Tau signal on co-incubation with E1 inhibitor PYR-41” value [4] was “decrease is negated”.
For RWVRWpGRWIRQ [RWRWR], the “Peptide remaining after 2 hours (previously reported)” value [5] is listed as “approximately 80%”.
